Test results from paper PMC4806563 (Nature chemistry, 2016).

Columns and labels:
PGTs 141–144 = experiment: Glycan microarray on ACG slide, PGTs 141–144 binding; design: species or system human; conditions: panel of glycans I–XI on ACG slide
Method in brief: (§1)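 Glycans I–XI carry a phosphonic acid tail and immobilize spontaneously and covalently on an aluminium oxide-coated glass (ACG) slide. Glycan concentration sets density and spacing. The printed array is incubated with antibody, then with a secondary antibody, and read by fluorescence. Surface dissociation constants (K_D surf) for glycan–antibody binding are derived from the signals.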

[1] = system: DyLight649-conjugated donkey anti-human IgG antibody; experiment: NHS glycan array, binding of secondary antibody; conditions: NHS slide
PG16 [2] = experiment: Glycan microarray on ACG slide, PG16 binding; design: species or system human; conditions: ACG surface, 100 μM printed, serial dilution experiment
Method in brief: as §1

PG16 [3] = experiment: Glycan microarray on NHS-activated glass slide, PG16 binding; design: species or system human; conditions: glycans printed at 100 μM

CC(=O)N[C@H]1[C@H](O[C@H]2[C@H](O)[C@@H](NC(C)=O)C(O)O[C@@H]2CO)O[C@H](CO)[C@@H](O[C@@H]2O[C@H](CO[C@H]3O[C@H](CO[C@H]4O[C@H](CO)[C@@H](O)[C@H](O)[C@@H]4O[C@H]4O[C@H](CO)[C@@H](O)[C@H](O)[C@@H]4O)[C@@H](O)[C@H](O[C@H]4O[C@H](CO)[C@@H](O)[C@H](O)[C@@H]4O[C@H]4O[C@H](CO)[C@@H](O)[C@H](O)[C@@H]4O)[C@@H]3O)[C@@H](O)[C@H](O[C@H]3O[C@H](CO)[C@@H](O)[C@H](O)[C@@H]3O[C@H]3O[C@H](CO)[C@@H](O)[C@H](O)[C@@H]3O[C@H]3O[C@H](CO)[C@@H](O)[C@H](O)[C@@H]3O)[C@@H]2O)[C@@H]1O (stereo partly shown) [Man9GlcNAc2]
PGTs 141–144 binding (PGTs 141–144): significant decrease in the affinity

Man4GlcAc2 [glycan 5]
fluorescent signal from non-specific binding of secondary antibody [1]: strong fluorescent signal

Man5GlcNAc2 [IV]
PG16 binding (PG16 [2]): unable to detect
PG16 binding (PG16 [3]): could not observe binding
